Source: PMC3424002 (ACS medicinal chemistry letters, 2012)
Entries after “also recorded” stand apart in the source; their conditions may differ.

Legend:
mice [1] = test: Novel open-field test; type: in vivo, mouse; settings: for locomotor activity / amount of time spent in the center of the novel open-field: i.p. 15 minutes prior to testing; for locomotor activity: Figure 3A; for amount of time spent in the center of the novel open-field: Figure 3B
How it was run: (§1)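 Mice received test compound by ip injection 15 min before testing, with each compound compared against its own within-group vehicle cohort. Compounds were suspended in 2% ethanol, 10% Tween 80 and water; one reference NAM was instead dissolved in saline. Prototypical mGluR5 NAMs served as positive controls. There were 10–12 mice per dose, and data are means ± SEM analysed by one-way ANOVA with Bonferroni post hoc test.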

mice [2] = test: Mouse models of anxiety-like behaviors; type: in vivo; settings: for doses giving statistically significant effects consistent with anxiolysis: i.p., open-field and light-dark box tests
mGluR5 [3] = settings: 10 mg/kg, mouse brain; cited from earlier work
rat mGluR5 = rat mGluR5 (Rattus norvegicus, UniProt P31424); type: cell-based; settings: for effect on IP1 levels / accumulation: in the absence of QA (agonist)
Sequence of rat mGluR5 (P31424 21-1203): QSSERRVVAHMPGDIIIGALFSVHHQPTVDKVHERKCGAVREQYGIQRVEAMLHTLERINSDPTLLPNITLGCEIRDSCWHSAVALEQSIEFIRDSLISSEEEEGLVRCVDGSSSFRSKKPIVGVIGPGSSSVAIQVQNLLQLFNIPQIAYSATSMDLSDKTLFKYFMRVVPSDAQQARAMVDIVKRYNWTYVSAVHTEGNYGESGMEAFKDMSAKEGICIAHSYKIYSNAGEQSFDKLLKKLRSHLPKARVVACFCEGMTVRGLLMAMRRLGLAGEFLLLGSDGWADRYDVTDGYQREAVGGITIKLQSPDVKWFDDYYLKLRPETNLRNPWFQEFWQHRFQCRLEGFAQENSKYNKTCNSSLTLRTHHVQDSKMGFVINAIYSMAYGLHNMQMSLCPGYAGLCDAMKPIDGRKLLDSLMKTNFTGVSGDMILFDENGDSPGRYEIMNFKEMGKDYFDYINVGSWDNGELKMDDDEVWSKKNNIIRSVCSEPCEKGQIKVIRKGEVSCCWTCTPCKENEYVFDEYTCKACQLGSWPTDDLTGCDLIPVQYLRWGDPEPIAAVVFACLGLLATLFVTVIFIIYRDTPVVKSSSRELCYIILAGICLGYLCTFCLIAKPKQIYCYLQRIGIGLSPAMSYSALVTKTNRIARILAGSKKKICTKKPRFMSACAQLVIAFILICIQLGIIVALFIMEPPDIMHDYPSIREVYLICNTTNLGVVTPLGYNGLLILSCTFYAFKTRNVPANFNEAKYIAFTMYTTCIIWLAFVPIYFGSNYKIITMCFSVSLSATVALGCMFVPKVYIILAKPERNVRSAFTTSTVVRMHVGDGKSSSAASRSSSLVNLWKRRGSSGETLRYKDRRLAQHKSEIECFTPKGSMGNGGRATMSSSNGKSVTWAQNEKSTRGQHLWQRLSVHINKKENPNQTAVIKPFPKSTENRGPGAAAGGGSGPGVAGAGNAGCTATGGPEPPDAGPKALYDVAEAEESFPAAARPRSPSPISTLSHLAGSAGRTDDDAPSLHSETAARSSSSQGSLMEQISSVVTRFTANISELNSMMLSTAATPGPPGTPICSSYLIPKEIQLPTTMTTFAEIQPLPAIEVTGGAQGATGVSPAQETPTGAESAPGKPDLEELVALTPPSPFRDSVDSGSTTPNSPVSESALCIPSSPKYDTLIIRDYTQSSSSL

mice [4] = test: Light-dark box test; type: in vivo, mouse; settings: i.p. 15 minutes prior to testing; for proportion of time spent in the light compartment: Figure 3C; for number of compartment transitions: Figure 3D
How it was run: as §1

[5] = system: 63 additional receptors and ion channels; test: Screening in 63 additional receptors and ion channels; type: binding; settings: 100 nM; any of 63 additional receptors and ion channels
mGluR5 [6] = target: mGluR5 (Rattus norvegicus, UniProt P31424); test: Displacement of [3H]1; type: binding; settings: ratio of Ki values versus 1 (MPEP)
Sequence of mGluR5 (Rattus norvegicus, UniProt P31424) (P31424 21-1203): as above

Cc1cccc(C#Cc2ccccc2)n1 [Compound 1, 2-methyl-6-(phenylethynyl)pyridine, reference compound]
overall / locomotor activity at the highest tested doses (mice [1]): no corresponding loss of locomotor activity
locomotor activity (mice [1]): dose-dependently increased
amount of time spent in the center of the novel open-field (mice [1]): dose-dependently increased
anxiolytic effects at the highest tested doses (mice [2]): loss of anxiolytic effects
doses giving statistically significant effects consistent with anxiolysis (mice [2]): 3 to 30 mg/kg
mGluR5 receptor occupancy (mGluR5 [3]): full
effect on IP1 levels / accumulation (rat mGluR5): potently decreased IP1 levels from baseline; also recorded: dose-dependent inverse agonism
proportion of time spent in the light compartment (mice [4]): dose-dependently increased
number of compartment transitions (mice [4]): dose-dependently increased

Cc1nc(C#Cc2cccnc2)cs1 [Compound 2, 3-((2-methyl-1,3-thiazol-4-yl)ethynyl)pyridine, reference compound]
locomotor activity (mice [1]): dose-dependently increased
amount of time spent in the center of the novel open-field (mice [1]): dose-dependently increased
doses giving statistically significant effects consistent with anxiolysis (mice [2]): 10 mg/kg
effect on IP1 levels / accumulation (rat mGluR5): potently decreased IP1 levels from baseline; also recorded: dose-dependent inverse agonism
proportion of time spent in the light compartment (mice [4]): dose-dependently increased
number of compartment transitions (mice [4]): dose-dependently increased

Cc1cccc(C#Cc2cc(F)cc(C#N)c2)n1 [Compound 7i]
overall / locomotor activity at the highest tested doses (mice [1]): no corresponding loss of locomotor activity
locomotor activity (mice [1]): dose-dependently increased
amount of time spent in the center of the novel open-field (mice [1]): dose-dependently increased
anxiolytic effects at the highest tested doses (mice [2]): loss of anxiolytic effects
doses giving statistically significant effects consistent with anxiolysis (mice [2]): 0.3 mg/kg
inhibition of binding at other targets [5]: < 13%
effect on IP1 levels / accumulation (rat mGluR5): potently decreased IP1 levels from baseline; also recorded: dose-dependent inverse agonism
fold increase in mGluR5 binding affinity over compound 1 (mGluR5 [6]): approximately 24 fold
proportion of time spent in the light compartment (mice [4]): dose-dependently increased
number of compartment transitions (mice [4]): dose-dependently increased

N#Cc1cc(F)cc(C#Cc2cccc(C#N)n2)c1 [Compound 7j]
overall / locomotor activity at the highest tested doses (mice [1]): depression in overall activity
locomotor activity (mice [1]): dose-dependently increased
amount of time spent in the center of the novel open-field (mice [1]): dose-dependently increased
anxiolytic effects at the highest tested doses (mice [2]): loss of anxiolytic effects
doses giving statistically significant effects consistent with anxiolysis (mice [2]): 0.1 to 0.3 mg/kg
effect on IP1 levels / accumulation (rat mGluR5): potently decreased IP1 levels from baseline; also recorded: dose-dependent inverse agonism
proportion of time spent in the light compartment (mice [4]): dose-dependently increased
number of compartment transitions (mice [4]): dose-dependently increased

N[C@@H](Cn1oc(=O)[nH]c1=O)C(=O)O [QA, quisqualic acid]
effect on IP1 levels (agonist) (rat mGluR5; agonist stimulation of mGluR5): dose-dependently increased IP1 levels; also recorded: increased IP1 accumulation
